The species named for data set [1] is Canis familiaris. As to the kind of experiment: 50% increase in myocardial contractility (dP/dT max) in dogs. Type of data set: functional, Canis lupus familiaris, Myocardium. An outline of the steps: (§1)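 Acutely instrumented anesthetized dogs (n = 6), 30-min control period. Compound in 0.9% saline, or dilute HCl diluted with saline, at 0.1 mL/kg iv over 1 min. At least four ascending half-log doses, 10 min apart, one compound per animal. Recorded: LV dP/dtmax, heart rate, aortic pressure and forelimb resistance. Values are maximum response from control average ± SEM.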

For data set [2], the species on record is Homo sapiens. As to the kind of experiment: In vitro inhibition of collagen stimulated platelet aggregation in human thrombocyte enriched plasma. Type of data set: functional. The procedure, abridged:
(§2)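 Human platelet-rich plasma from aspirin/NSAID-free donors, adjusted to 250 000 platelets/μL with platelet-poor plasma. Drug in DMSO/saline (1% DMSO final) was added before ADP or collagen, with doses set by titration. Read-out was aggregation extent (ADP, curve height) or rate (collagen, major slope) as % of saline control.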

The species entered for data set [3] is Homo sapiens. As to the kind of experiment: In vitro inhibition of ADP stimulated platelet aggregation in human thrombocyte enriched plasma. Type of data set: functional. The procedure, abridged: as §2
Data set [4] is filed under the species Canis familiaris. Put plainly: Weight of thrombus. Type of data set: functional, Canis lupus familiaris. An outline of the steps:
(§3)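 Pentobarbital-anesthetized (32 mg/kg iv), ventilated dogs, allowed 30 min to stabilize. Continuous infusion of compound (1.0, 3.0 or 10.0 μg/kg/min) or saline began 15 min before 50 μA current was applied to an intraluminal electrode in the circumflex coronary artery. After 60 min of stimulation the animals were euthanized and the thrombus dissected and weighed. One treatment per animal.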

The nature of data set [5]: Partition coefficient (logP). Format: physicochemical. The following applies: octanol/water.
In data set [6] the test system is Canis familiaris. As to the kind of experiment: (§4) Percentage increase in left ventricular contractility in anesthetized dog. Format: functional, Canis lupus familiaris, Heart left ventricle.
The subject of data set [7] is Canis familiaris. As to the kind of experiment: Decrease in thrombus weight in anesthetized dog coronary artery. Format: functional, Canis lupus familiaris. The procedure, abridged:
as §3

The species entered for data set [8] is Homo sapiens. As to the kind of experiment: In vitro inhibition of ADP stimulated platelet aggregation in human whole blood. Type of data set: functional. An outline of the steps: (§5)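 Human whole blood from aspirin/NSAID-free fasted donors, read by impedance aggregometry 5 min after adding ADP or collagen. Aggregation expressed as % of control (2-6 replicates), plotted against log drug concentration; IC50 obtained by extrapolation.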

The species named for data set [9] is Homo sapiens. As to the kind of experiment: In vitro inhibition of collagen stimulated platelet aggregation in human whole blood. Format: functional. The procedure, abridged: as §5
Data set [10] concerns Canis familiaris. The data set is described as §4. Type of data set: functional, Canis lupus familiaris, Heart left ventricle. This is another data set of the same source.
In data set [11] the test system is Canis familiaris. Put plainly: Hemodynamic activity in anesthetized dog as percent change in left ventricular myocardial activity from baseline (2271 mmHg/s) at 0.03 mg/kg administered intravenously. Type of data set: functional, Canis lupus familiaris, Heart left ventricle. Particulars: route intravenous. An outline of the steps:
as §1

The test system of data set [12] is Canis familiaris. As to the kind of experiment: Hemodynamic activity in anesthetized dog as percent change from baseline (2271 mmHg/s) in left ventricular myocardial activity at 0.1 mg/kg administered intravenously. Type of data set: functional, Canis lupus familiaris, Heart left ventricle. Particulars: route intravenous.
Data set [13] relates to Canis familiaris. As to the kind of experiment: Hemodynamic activity in anesthetized dog as percent change in left ventricular myocardial activity from baseline (2271 mmHg/s) at 0.01 mg/kg administered intravenously. Format: functional, Canis lupus familiaris, Heart left ventricle. Particulars: route intravenous. The procedure, abridged: as §1
For data set [14], the system named is Canis familiaris. As to the kind of experiment: Hemodynamic activity in anesthetized dog as percent change in left ventricular myocardial activity from baseline (2271 mmHg/s) at 0.001 mg/kg administered intravenously. Format: functional, Canis lupus familiaris, Heart left ventricle. Particulars: route intravenous. The procedure, abridged:
as §1

Data set [15] has as its system Canis familiaris. As to the kind of experiment: Hemodynamic activity in anesthetized dog as percent change in left ventricular myocardial activity from baseline (2271 mmHg/s) at 0.003 mg/kg administered intravenously. Particulars: route intravenous. Format: functional, Canis lupus familiaris, Heart left ventricle. The procedure, abridged: as §1
Data set [16] can be described thus: Inhibition of phosphodiesterase 3 from guinea pig cardiac tissue at 1E-7-1E-4M or 1.0E-6 to 1E-3 M. The arrangement: species or system Cavia porcellus. An outline of the steps: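 Fraction III cAMP-PDE from guinea pig heart or human platelets. Substrate [3H]cyclic AMP 1.0 μM at 30°C, with hydrolysis held to ≤10-20% and kept linear over 30 min. Compounds in DMSO, 2.5% final.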

Data set [17] concerns the target T1, Phosphodiesterase 3 (Homo sapiens, UniProt Q14432+Q13370). As to the kind of experiment: Inhibition of Phosphodiesterase 3 from human platelets at 1E-7-1E-4M or 1.0E-6 to 1E-3 M. The procedure, abridged:
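Fraction III cAMP-PDE from guinea pig heart or human platelets. Substrate [3H]cyclic AMP 1.0 μM at 30°C, with hydrolysis held to ≤10-20% and kept linear over 30 min.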

The target of data set [18] is T1, Phosphodiesterase 3. As to the kind of experiment: Inhibition of phosphodiesterase 3 from human platelets at 1E-7-1E-4M or 1.0E-6 to 1E-3 M.
Data set [19] concerns Canis familiaris. Put plainly: Hemodynamic activity in anesthetized dog as percent change from baseline (2271 mmHg/s) in left ventricular myocardial activity at 0.3 mg/kg administered intravenously. Format: functional, Canis lupus familiaris, Heart left ventricle. Particulars: route intravenous.
In data set [20] the test system is Canis familiaris. Put plainly: Hemodynamic activity in anesthetized dog as percent change from baseline (2271 mmHg/s) in left ventricular myocardial activity at 1 mg/kg administered intravenously. Particulars: route intravenous. Format: functional, Canis lupus familiaris, Heart left ventricle.
The species named for data set [21] is Canis familiaris. Put plainly: Ratio of positive inotropic activity to peripheral Vasodilator activity in dogs. Format: functional, Canis lupus familiaris. The procedure, abridged: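 Inotropic ED20 is the iv bolus dose giving a 20% rise in dP/dtmax in anesthetized dogs. Vasodilator ED20 is the bolus dose into the brachial cannula of a constant-flow perfused forelimb (pentobarbital 30 mg/kg iv then 3.0 mg/kg/h, heparinized) giving a 20% fall in perfusion pressure. Each ED20 was taken from its dose-response curve; the ratio is PI/PV.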

Data set [22] concerns Canis familiaris. Put plainly: Hemodynamic activity in anesthetized dog as percent change from baseline (2271 mmHg/s) in left ventricular myocardial activity at 3.1 mg/kg administered intravenously. Format: functional, Canis lupus familiaris, Heart left ventricle. Particulars: route intravenous. An outline of the steps: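 Anaesthetised dogs were given one compound each, in ascending half-log iv doses 10 min apart, typically four to six doses. Each dose was dissolved in 0.9% saline or dilute HCl (0.1 or 1.0 N), made up with saline, and given as 0.1 mL/kg over 1 min after a 30-min control period. The readout was LV dP/dt_max from a differentiator amplifier, reported as maximum % change from control average ± SEM.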

Several values for one entry are separate records, joined by “and”; a condition that tells them apart may be missing. Equal entries are not always repeated.

Take `O=C1CCC(CCc2ccc(-n3ccnc3)cc2)=NN1`: in [1], the Dose was found to be 1 mg/kg.

On to `Cc1ncn(-c2ccc(/C=C/C3=NNC(=O)CC3C)cc2)c1C` (configuration not stated), for which the IC50 in data set [2] stood at 1.5 µM; in data set [3] it was 30 µM. The Dose in [1] amounted to 0.05 mg/kg.

As to `CC(Cl)C(=O)Nc1ccc(C2=NNC(=O)CC2C)cc1` (configuration not stated) [AMIPIZONE], in data set [4], the Thrombus weight was 8.3 mg and 4.8 mg and 4.1 mg. In [5], this compound showed a lipophilicity (logP) of 1.4. Moreover, the Increase in [6] was 10% and 23%; in [10], 3%. Besides, the IC50 worked out at 0.15 µM in [2], 0.35 µM in data set [3], 0.01 µM in [8] and 0.4 µM in [9]. Besides, the Inhibition in data set [7] is 54% and 73% and 77%.

For the compound `O=C1CCC(/C=C/c2ccc(-n3cnc4c3CCCC4)cc2)=NN1`, the logP in data set [5] turned out to be 2.47. The IC50 in data set [2] is 0.45 µM; in data set [3], 5 µM; in data set [8] it was 1.7 µM; in data set [9], 1 µM. In [1], the Dose is 0.1 mg/kg.

As for `CC1CC(O)=NN=C1c1ccc(-n2ccnc2)cc1` (configuration not stated) [CI-930], the Change is recorded as 124% in [11]; 149% in data set [12]; 51% in data set [13]; 11% in data set [14]; 25% in data set [15]. Besides, the logP in [5] worked out at 1.29. For the same compound, the 50% inhibitory concentration (IC50) in [2] came to 0.01 µM; in data set [3], 4 µM; in data set [8], 0.4 µM; in data set [9], 45 µM.

With `CC(=O)Nc1ccc(/C=C/C2=NNC(=O)C(C)(C)C2)cc1`, the concentration for half-maximal inhibition (IC50) came to 0.25 µM in [2] and 4 µM in data set [3]. The compound also came in with a Dose in [1] of 1 mg/kg.

Consider `CC1CC(=O)NN=C1/C=C/c1ccc(-n2cnc3c2CCCC3)cc1` (configuration not stated), for which the log partition coefficient (logP) in data set [5] was found to be 3.1. The 50% inhibitory concentration (IC50) in [16] amounted to 0.1 µM; in data set [2], 0.6 µM; in [3], 6 µM; in data set [17], 0.018 µM. The Dose in [1] was found to be 0.05 mg/kg.

The compound `O=C1CCC(/C=C/c2ccc(-n3ccnc3)cc2)=NN1` displayed a logP in data set [5] of 1.21. Moreover, the IC50 was 1.1 µM in data set [16], 0.2 µM in [2], 6 µM in [3] and 0.4 µM in data set [18]. The compound further showed a Dose in data set [1] of 0.02 mg/kg.

As for `CC1CC(=O)N(C)N=C1/C=C/c1ccc(-n2ccnc2)cc1` (configuration not stated), the Dose in data set [1] was 1 mg/kg.

As to `O=C1CCC(c2ccc(-n3ccnc3)cc2)=NN1` [IMAZODAN], the Change in data set [11] turned out to be 37%; in [12] it was 74%; in data set [13], 10%; in data set [19], 127%; in data set [20], 147%. The logP in [5] is 0.96. Moreover, the half-maximal inhibitory concentration (IC50) in [2] was 3 µM; in data set [3], 20 µM; in [8], 8 µM; in [9], 17 µM.

The compound `CC1CC(=O)NN=C1/C=C/c1ccc(N)cc1` (configuration not stated) displayed a Dose in [1] of 1 mg/kg.

Take `CCc1[nH]c(=O)[nH]c1C(=O)c1ccncc1` [PIROXIMONE]: the Change in data set [11] came out at 16%; in [12] it was 41%; in data set [13] it was 8%; in data set [19], 93%; in [20], 144%. In addition, the IC50 came to 15 µM in data set [2] and 60 µM in [3].

On to `Cc1[nH]c(=O)c(C#N)cc1-c1ccncc1` [MILRINONE], for which the Change is 78% in data set [11]; 113% in data set [12]; 31% in [13]; 143% in data set [19]; 149% in [20]. Besides, the IC50 in data set [2] turned out to be 0.1 µM; in data set [3] it was 10 µM; in data set [8] it was 9 µM; in data set [9] it was 0.35 µM.

In turn, `CC(=O)Nc1ccc(/C=C/C2=NNC(=O)CC2C)cc1` (configuration not stated) showed a logP in data set [5] of 1.27. The IC50 in data set [16] came out at 2.8 µM; in [17] it was 0.87 µM. The same compound yielded a Dose in data set [1] of 0.02 mg/kg.

In turn, `CC1CC(=O)NN=C1c1ccc(-n2cnc3c2CCCC3)cc1` (configuration not stated) [TETRAHYDROBENXIMIDAZOLE] displayed a log partition coefficient (logP) in data set [5] of 2.52. Besides, the concentration for half-maximal inhibition (IC50) is 0.15 µM in data set [16]; 0.015 µM in data set [2]; 4 µM in data set [3]; 0.11 µM in [18]; 0.5 µM in data set [8]; 0.75 µM in [9].

For `CCC(=O)Nc1ccc(/C=C/C2=NNC(=O)CC2C)cc1` (configuration not stated), in data set [1], the Dose came to 0.2 mg/kg.

As to `CSc1ccc(C(=O)c2[nH]c(=O)[nH]c2C)cc1` [ENOXIMONE], the Change is on record as 7% in [11]; 19% in data set [12]; 5% in data set [13]; 47% in data set [19]; 83% in [20]. Further, the values for the IC50 in data set [2] and in [3] were 15 µM and 120 µM, respectively. For the same compound, in data set [21], the Ratio is on record as 0.58.

Take `Cc1cc(O)nnc1/C=C/c1ccc(-n2ccnc2)cc1`: the Dose in [1] was found to be 0.2 mg/kg.

`CC1CC(=O)NN=C1/C=C/c1ccc(-n2cnc3ccccc32)cc1` (configuration not stated) displayed a Dose in [1] of 0.09 mg/kg.

Turning to `Nc1cc(-c2ccncc2)c[nH]c1=O` [INAMRINONE], the Change in [22] came to 165%; in data set [12], 9%; in data set [19] it was 32%; in data set [20] it was 85%. In addition, the IC50 came out at 15 µM in data set [2], 250 µM in [3], 50 µM in data set [8] and 500 µM in [9].

The values above are taken from ChEMBL document CHEMBL1124387, “Cardiotonic agents. 9. Synthesis and biological evaluation of a series of (E)-4,5-dihydro-6-[2-[4-(1H-imidazol-1-yl)phenyl]ethenyl]-3 (2H)-pyridazinones: a novel class of compounds with positive inotropic, antithrombotic, and vasodilatory activities for the treatment of congestive heart failure” (J Med Chem, 1989).
